Data reported in ChEMBL document CHEMBL2163267, “Novel N-linked aminopiperidine inhibitors of bacterial topoisomerase type II with reduced pK(a): antibacterial agents with an improved safety profile” (J Med Chem, 2012).
Values after ≈ are worked out from the molar mass of the structure shown.

What was measured:
Staphylococcus aureus [1] = assay: Antibacterial activity against hospital acquired methicillin-resistant Staphylococcus aureus ARC 1692 after 18 to 24 hrs by CLSI broth microdilution method; format: functional
Method in brief: (§1)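 CLSI broth microdilution in Mueller Hinton Broth 2. Inocula prepared from blood agar plates grown at 35 °C for 18–24 h. Compound in DMSO, 2% DMSO final, 11 doubling dilutions from 64 to 0.06 μg/mL. Plates read at 620 nm.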

Staphylococcus aureus [2] = assay: Antibacterial activity against methicillin-resistant Staphylococcus aureus ARC 1692 in ABT-treated CD1 mouse neutropenic thigh infection model assessed as reduction in log10 CFU per gram of thigh at 60 mg/kg/day, ip qd starting 2 hrs post-infection measured after 24 hrs; format: functional; conditions: route intraperitoneal
Mus musculus [3] = assay: AUC (infinity) in CD1 mouse infected with methicillin-resistant Staphylococcus aureus ARC 1692 at 60 mg/kg/day, ip; format: ADME, organism-based, Plasma; set-up: dose 60 mg/kg/day, time infinity, route intraperitoneal; conditions: in vivo
[4] = biological target: T1, Voltage-gated inwardly rectifying potassium channel KCNH2 (Homo sapiens, UniProt Q12809); assay: Displacement of [3H]-astemizole from human ERG expressed in HEK293 cells after 60 mins by liquid scintillation counter; format: cell-based
T1 sequence (Q12809 whole entry): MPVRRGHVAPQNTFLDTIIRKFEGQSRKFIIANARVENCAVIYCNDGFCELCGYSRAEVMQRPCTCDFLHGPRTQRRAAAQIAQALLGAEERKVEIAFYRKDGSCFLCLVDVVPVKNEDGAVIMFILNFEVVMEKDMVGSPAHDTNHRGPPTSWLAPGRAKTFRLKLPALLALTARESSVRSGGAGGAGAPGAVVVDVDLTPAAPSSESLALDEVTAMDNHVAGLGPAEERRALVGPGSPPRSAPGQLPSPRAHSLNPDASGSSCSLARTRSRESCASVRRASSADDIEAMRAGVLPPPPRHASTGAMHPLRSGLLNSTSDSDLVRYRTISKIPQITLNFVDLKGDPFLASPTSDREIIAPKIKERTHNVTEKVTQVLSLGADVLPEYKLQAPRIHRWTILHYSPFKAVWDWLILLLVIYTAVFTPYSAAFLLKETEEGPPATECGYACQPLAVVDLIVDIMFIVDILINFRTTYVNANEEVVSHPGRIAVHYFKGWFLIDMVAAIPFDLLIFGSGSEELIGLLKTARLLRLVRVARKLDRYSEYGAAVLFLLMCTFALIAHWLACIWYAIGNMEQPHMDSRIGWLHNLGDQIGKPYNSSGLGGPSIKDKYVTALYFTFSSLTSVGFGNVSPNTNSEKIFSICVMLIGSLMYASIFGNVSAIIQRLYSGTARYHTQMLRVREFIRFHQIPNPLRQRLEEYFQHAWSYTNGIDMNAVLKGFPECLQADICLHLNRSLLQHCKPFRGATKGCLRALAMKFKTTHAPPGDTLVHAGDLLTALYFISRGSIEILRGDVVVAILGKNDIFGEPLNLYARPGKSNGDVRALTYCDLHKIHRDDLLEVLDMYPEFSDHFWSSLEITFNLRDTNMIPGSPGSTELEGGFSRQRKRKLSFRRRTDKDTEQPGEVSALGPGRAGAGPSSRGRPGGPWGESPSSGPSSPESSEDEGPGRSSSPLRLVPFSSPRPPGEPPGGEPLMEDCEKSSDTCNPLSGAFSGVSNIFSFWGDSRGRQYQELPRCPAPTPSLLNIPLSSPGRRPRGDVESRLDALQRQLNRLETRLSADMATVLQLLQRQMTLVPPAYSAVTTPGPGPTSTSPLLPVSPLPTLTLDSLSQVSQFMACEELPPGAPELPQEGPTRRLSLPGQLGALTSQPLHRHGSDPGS

Staphylococcus aureus [5] = assay: Antibacterial activity against methicillin-susceptible Staphylococcus aureus after 18 to 24 hrs by CLSI broth microdilution method; format: functional
Pseudomonas aeruginosa = assay: Antibacterial activity against Pseudomonas aeruginosa PAO1 after 18 to 24 hrs by CLSI broth microdilution method; format: functional
Staphylococcus aureus [6] = assay: Antibacterial activity against vancomycin-resistant Staphylococcus aureus ARC 3186 after 18 to 24 hrs by CLSI broth microdilution method; format: functional; method in brief: as §1
Staphylococcus aureus [7] = assay: Antibacterial activity against linezolid-resistant Staphylococcus aureus ARC 3583 after 18 to 24 hrs by CLSI broth microdilution method; format: functional; method in brief: as §1
[8] = Oral bioavailability in Wistar Han rat at 10 mg/kg; format: ADME, organism-based; conditions: in vivo
Method in brief: (§2)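 Bioavailability from a 10 mg/kg oral dose, by gavage in rats (groups of three) or orally in male beagle dogs (n = 3). Plasma sampled serially over time (dogs 0 to 24 h). Levels measured by LC-MS/MS and referenced to iv dosing. Parameters from non-compartmental analysis.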

Canis familiaris = assay: Volume of distribution in Beagle dog at 10 mg/kg, iv administered as infusion and po; format: ADME, organism-based, Canis lupus familiaris; set-up: dose 10 mg/kg, route oral; conditions: in vivo
Method in brief: (§3)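 Single iv dose (3 mg/kg bolus, or 10 mg/kg infusion, per line). Rats in groups of three, bolus via cannulated jugular vein. Male beagle dogs (n = 3), iv as 15 min infusion, sampled 0 to 24 h. Serial whole-blood samples taken at time intervals. Plasma levels measured by LC-MS/MS. Parameters estimated by non-compartmental analysis.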

Cavia porcellus = assay: Cardiotoxicity in iv dosed guinea pig assessed as change in MAPD90 at 67 uM total plasma concentration; format: toxicity, organism-based; conditions: in vivo
Method in brief: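 Male guinea pigs anaesthetized with Nembutal, tracheotomized and mechanically ventilated. Compound given iv in two 17 min infusion periods with cardiac pacing. Monophasic action potential recorded continuously and MAPD90 taken. Blood drawn at each dose level for plasma concentration. Vehicle controls run in separate cohorts; n = 6.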

Staphylococcus aureus [9] = assay: Antibacterial activity against methicillin-resistant Staphylococcus aureus ARC 1692 in ABT-treated CD1 mouse neutropenic thigh infection model assessed as reduction in log10 CFU per gram of thigh at 20 mg/kg/day, ip qd starting 2 hrs post-infection measured after 24 hrs; format: functional; conditions: route intraperitoneal
Staphylococcus aureus [10] = assay: Antibacterial activity against community acquired methicillin-resistant Staphylococcus aureus ARC 3189 after 18 to 24 hrs by CLSI broth microdilution method; format: functional; method in brief: as §1
[11] = AUC in Beagle dog at 10 mg/kg, iv administered as infusion; format: ADME, organism-based, Canis lupus familiaris; set-up: dose 10 mg/kg, route intravenous; conditions: plasma; method in brief: as §3
Mus musculus [12] = assay: AUC (infinity) in CD1 mouse infected with methicillin-resistant Staphylococcus aureus ARC 1692 at 20 mg/kg/day, ip; format: ADME, organism-based, Plasma; set-up: dose 20 mg/kg/day, time infinity, route intraperitoneal; conditions: in vivo
Mus musculus [13] = assay: AUC (infinity) in CD1 mouse infected with methicillin-resistant Staphylococcus aureus ARC 1692 at 40 mg/kg/day, ip; format: ADME, organism-based, Plasma; set-up: dose 40 mg/kg/day, time infinity, route intraperitoneal; conditions: in vivo
[14] = Fraction unbound in human plasma at 10 uM by equilibrium dialysis method; format: ADME, cell-free
Method in brief: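 Equilibrium dialysis. Compound at 10 μM in the plasma (donor) chamber against phosphate buffer, rotated at 37 °C for 16 h. Drug in the plasma and buffer samples quantified by LC-MS/MS after methanol protein precipitation with internal standard. Standard curve 10 nM to 10 μM.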

Rattus norvegicus = assay: Volume of distribution in Wistar Han rat at 10 mg/kg, iv administered as infusion and po; format: ADME, organism-based; set-up: dose 10 mg/kg, route oral; conditions: in vivo; method in brief: as §3
[15] = Half life in Beagle dog at 10 mg/kg, iv administered as infusion and po; format: ADME, organism-based, Canis lupus familiaris; set-up: dose 10 mg/kg, route oral; conditions: in vivo
[16] = Inhibition of Escherichia coli DNA topoisomerase 4 subunit ParC/DNA topoisomerase 4 subunit ParE ATPase activity after 24 hrs by malachite green staining-based colorimetric assay
[17] = biological target: T1, Voltage-gated inwardly rectifying potassium channel KCNH2; assay: Inhibition of human ERG by Ionworks assay
[18] = AUC in Wistar Han rat at 10 mg/kg, iv administered as infusion; format: ADME, organism-based; set-up: dose 10 mg/kg, route intravenous; conditions: plasma; method in brief: as §3
[19] = Half life in Wistar Han rat at 10 mg/kg, iv administered as infusion and po; format: ADME, organism-based; set-up: dose 10 mg/kg, route oral; conditions: in vivo
[20] = Intrinsic clearance in Beagle dog hepatocytes measured per 10^6 cells; format: ADME, cell-based, Canis lupus familiaris, Hepatocyte; conditions: read-out: CLH
[21] = Oral bioavailability in Beagle dog at 10 mg/kg; format: ADME, organism-based, Canis lupus familiaris; conditions: in vivo; method in brief: as §2
Escherichia coli = assay: Antibacterial activity against Escherichia coli W3110 after 18 to 24 hrs by CLSI broth microdilution method; format: functional
[22] = Intrinsic clearance in Wistar Han rat hepatocytes measured per 10^6 cells; format: ADME, cell-based, Hepatocyte; conditions: read-out: CLH
Streptococcus pneumoniae = assay: Antibacterial activity against penicillin-susceptible Streptococcus pneumoniae D39 after 18 to 24 hrs by CLSI broth microdilution method; format: functional
[23] = Octanol-phosphate buffer partition coefficient, log D of the compound at pH 7.4 by shake flask method; format: physicochemical
Method in brief: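 Shake-flask partition between n-octanol and 10 mM phosphate buffer at pH 7.4. Shaken 1 h at 1200 rpm to reach equilibrium. Phases analysed by LC/UV, with MS for mass confirmation.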

Staphylococcus aureus [24] = assay: Antibacterial activity against methicillin-resistant Staphylococcus aureus ARC 1692 in ABT-treated CD1 mouse neutropenic thigh infection model assessed as reduction in log10 CFU per gram of thigh at 40 mg/kg/day, ip qd starting 2 hrs post-infection measured after 24 hrs; format: functional; conditions: route intraperitoneal
[25] = Intrinsic clearance in human hepatocytes measured per 10^6 cells; format: ADME, cell-based, Hepatocyte; conditions: read-out: CLH
[26] = Dissociation constant, pKa of the compound by pH metric assay; format: physicochemical
Method in brief: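 pH-metric titration on an automated titrator, run in triplicate. Accuracy about 0.02 log units.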

Mus musculus [27] = assay: AUC (infinity) in CD1 mouse infected with methicillin-resistant Staphylococcus aureus ARC 1692 at 80 mg/kg/day, ip; format: ADME, organism-based, Plasma; set-up: dose 80 mg/kg/day, time infinity, route intraperitoneal; conditions: in vivo
Staphylococcus aureus [28] = assay: Antibacterial activity against methicillin-resistant Staphylococcus aureus ARC 1692 in ABT-treated CD1 mouse neutropenic thigh infection model assessed as reduction in log10 CFU per gram of thigh at 80 mg/kg/day, ip qd starting 2 hrs post-infection measured after 24 hrs; format: functional; conditions: route intraperitoneal

Compound | MIC (Staphylococcus aureus [1]) | MIC (Staphylococcus aureus [5]) | MIC (Pseudomonas aeruginosa) | MIC (Staphylococcus aureus [6]) | MIC (Staphylococcus aureus [7]) | Vd (Canis familiaris) | MIC (Staphylococcus aureus [10]) | AUC [11] | AUC (Mus musculus [13]) | fraction unbound at 10 µM [14] | Vd (Rattus norvegicus) | half-life [15] | IC50 [16] | AUC [18] | hepatocyte CLint [20] | MIC (Escherichia coli) | hepatocyte CLint [22] | MIC (Streptococcus pneumoniae) | logD [23] | log10cfu (Staphylococcus aureus [24]) | other results
N#Cc1ccc2ccc(=O)n(CCN3CC[C@H](NCc4cc5c(cn4)OCCO5)[C@H](F)C3)c2c1 | 0.125 µg/mL (≈ 0.27 µM) | 0.06 µg/mL (≈ 0.129 µM) | > 8 µg/mL | 0.015 µg/mL (≈ 0.0324 µM) | 0.125 µg/mL (≈ 0.27 µM) | 1.5 L/kg | 0.06 µg/mL (≈ 0.129 µM) | 27000 ng·h/mL | 37 µg/h/mL | 0.25 | 3 L/kg | 3.4 h | 48 nM | 3100 ng·h/mL | 4.5 µL/min/1e6 cells | 4 µg/mL (≈ 8.63 µM) | 13 µL/min/1e6 cells | 0.13 µg/mL (≈ 0.28 µM) | 0.96 | 1 | log10cfu (Staphylococcus aureus [2]): 1.5; AUC (Mus musculus [3]): 53 µg/h/mL; IC50 [4]: > 200000 nM; bioavailability [8]: 18%; Activity (Cavia porcellus): Non-toxic; log10cfu (Staphylococcus aureus [9]): 0.1; AUC (Mus musculus [12]): 18 µg/h/mL; IC50 [17]: 233000 nM; half-life [19]: 0.9 h; bioavailability [21]: 60%; hepatocyte CLint [25]: 5.2 µL/min/1e6 cells; pKa [26]: 7.03
N#Cc1ccc2ccc(=O)n(CCN3CC[C@@H](NCc4ccc5c(n4)NC(=O)CO5)[C@@H](F)C3)c2c1 |  | 0.06 µg/mL (≈ 0.126 µM) | 8 µg/mL (≈ 16.8 µM) |  |  | 1.7 L/kg |  | 25000 ng·h/mL |  | 0.2 | 3 L/kg | 5.4 h | 11 nM | 2500 ng·h/mL | 8.6 µL/min/1e6 cells | 1 µg/mL (≈ 2.1 µM) | 14 µL/min/1e6 cells | 0.25 µg/mL (≈ 0.525 µM) | 0.66 |  | hepatocyte CLint [25]: 2 µL/min/1e6 cells; pKa [26]: 7.28
C[C@H]1COc2c(N3CCN(C)CC3)c(F)cc3c(=O)c(C(=O)O)cn1c23.C[C@H]1COc2c(N3CCN(C)CC3)c(F)cc3c(=O)c(C(=O)O)cn1c23.O [LEVOFLOXACIN] | 0.125 µg/mL |  |  | 16 µg/mL | > 16 µg/mL |  | 8 µg/mL |  | 4 µg/h/mL |  |  |  |  |  |  |  |  |  |  | 0.3 | AUC (Mus musculus [27]): 11 µg/h/mL; log10cfu (Staphylococcus aureus [28]): 1.4
